Laboratory results reported in ChEMBL document CHEMBL2440113, “Synthesis, radiofluorination, and in vivo evaluation of novel fluorinated and iodinated radiotracers for PET imaging and targeted radionuclide therapy of melanoma” (J Med Chem, 2013).

Experiments:
[1] = system: Liver; experiment: Biodistribution in liver of C57BL/6J mouse harboring mouse B16-Bl6 cells at 9 to 12 MBq, iv after 1 hr by PET analysis; assay type: ADME, organism-based; conditions: in vivo
Procedure, shortened: (§1)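 Ex vivo dissection in B16Bl6-bearing C57BL/6J mice (3x10⁵ cells s.c. right shoulder), done at day 10 or 14 after implantation. The ¹⁸F tracer was given i.v. at 9-12 MBq. Mice were killed by CO₂ at 1, 2 or 3 h. Tumor, organs and tissues were excised, weighed and gamma-counted, then decay-corrected and expressed as %ID/g. n=3-6 per group; mean ± SD.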

[2] = system: Mus musculus; experiment: Biodistribution in eyes of C57BL/6J mouse harboring mouse B16-Bl6 cells at 9 to 12 MBq, iv after 3 hrs by PET analysis; assay type: ADME, organism-based, Eye; conditions: in vivo; procedure, shortened: as §1
[3] = system: Muscle tissue; experiment: Biodistribution in muscle of C57BL/6J mouse harboring mouse B16-Bl6 cells at 9 to 12 MBq, iv after 3 hrs by PET analysis; assay type: ADME, organism-based; conditions: in vivo; procedure, shortened: as §1
[4] = system: Mus musculus; experiment: Ratio of drug level in tumor to muscle in C57BL/6J mouse harboring mouse B16-Bl6 cells at 9 to 12 MBq, iv after 3 hrs by PET analysis; conditions: in vivo
[5] = system: Mus musculus; experiment: Ratio of drug level in tumor to blood in C57BL/6J mouse harboring mouse B16-Bl6 cells at 9 to 12 MBq, iv after 2 hrs by PET analysis; conditions: tumour
[6] = system: Pancreas; experiment: Biodistribution in pancreas of C57BL/6J mouse harboring mouse B16-Bl6 cells at 9 to 12 MBq, iv after 1 hr by PET analysis; assay type: ADME, organism-based; conditions: in vivo; procedure, shortened: as §1
[7] = system: Stomach; experiment: Biodistribution in stomach of C57BL/6J mouse harboring mouse B16-Bl6 cells at 9 to 12 MBq, iv after 2 hrs by PET analysis; assay type: ADME, organism-based; conditions: in vivo; procedure, shortened: as §1
[8] = system: Liver; experiment: Biodistribution in liver of C57BL/6J mouse harboring mouse B16-Bl6 cells at 9 to 12 MBq, iv after 2 hrs by PET analysis; assay type: ADME, organism-based; conditions: in vivo; procedure, shortened: as §1
[9] = system: Mus musculus; experiment: Biodistribution in tumor of C57BL/6J mouse harboring mouse B16-Bl6 cells at 9 to 12 MBq, iv after 1 hr by PET analysis; assay type: ADME, organism-based, Neoplasm; conditions: in vivo
Procedure, shortened: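 Ex vivo biodistribution. C57BL/6J mice bearing subcutaneous B16Bl6 tumours (3x10⁵ cells, shoulder), day 10 or 14, received [18F]tracer iv (9-12 MBq). They were killed by CO₂ at 1, 2 or 3 h. Tumours and organs were excised, weighed and gamma-counted. Results are decay-corrected % ID/g; ratios are tumour over tissue. n=3-6 per group; mean ± SD.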

[10] = Stability of the compound in saline after 6 hrs; assay type: physicochemical; conditions: read-out: Stability
Procedure, shortened: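 Formulated radiotracer was kept in saline at room temperature; radiochemical purity was checked by analytical radio-HPLC over at least 6 h after preparation.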

[11] = system: Muscle tissue; experiment: Biodistribution in muscle of C57BL/6J mouse harboring mouse B16-Bl6 cells at 9 to 12 MBq, iv after 2 hrs by PET analysis; assay type: ADME, organism-based; conditions: in vivo; procedure, shortened: as §1
[12] = system: Kidney; experiment: Biodistribution in kidney of C57BL/6J mouse harboring mouse B16-Bl6 cells at 9 to 12 MBq, iv after 1 hr by PET analysis; assay type: ADME, organism-based; conditions: in vivo; procedure, shortened: as §1
[13] = system: Blood; experiment: Stability of the compound in blood of C57BL/6J mouse harboring mouse B16-Bl6 cells assessed as unchanged drug level at 18 MBq, iv after 2 hrs; assay type: ADME, organism-based; conditions: in vivo
Procedure, shortened: (§2)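 Metabolite analysis in six B16Bl6 tumour-bearing mice given 18 MBq iv, killed at 30 min, 1 h or 2 h. Plasma (centrifuged) and bladder urine were injected directly. Pooled tumours, eyes and livers were homogenized in MeOH/NH₄OH 99.8:0.2, centrifuged, filtered and concentrated. Samples ran on radio-HPLC (C18, MeOH/H₂O/NH₄OH gradient) in duplicate; result is % unchanged tracer of total radioactivity.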

[14] = Stability of the compound in urine of C57BL/6J mouse harboring mouse B16-Bl6 cells assessed as unchanged drug level at 18 MBq, iv after 1 hr; assay type: ADME, organism-based; conditions: read-out: Stability; procedure, shortened: as §2
[15] = Stability of the compound in eyes of C57BL/6J mouse harboring mouse B16-Bl6 cells assessed as unchanged drug level at 18 MBq, iv after 1 hr; assay type: ADME, organism-based, Eye; conditions: read-out: Stability; procedure, shortened: as §2
[16] = Stability of the compound in tumor of C57BL/6J mouse harboring mouse B16-Bl6 cells assessed as unchanged drug level at 18 MBq, iv after 30 mins; assay type: ADME, organism-based, Neoplasm; conditions: read-out: Stability
[17] = Stability of the compound in tumor of C57BL/6J mouse harboring mouse B16-Bl6 cells assessed as unchanged drug level at 18 MBq, iv after 2 hrs; assay type: ADME, organism-based, Neoplasm; conditions: read-out: Stability; procedure, shortened: as §2
[18] = Stability of the compound in urine of C57BL/6J mouse harboring mouse B16-Bl6 cells assessed as unchanged drug level at 18 MBq, iv after 2 hrs; assay type: ADME, organism-based; conditions: in vivo; procedure, shortened: as §2
[19] = Stability of the compound in liver of C57BL/6J mouse harboring mouse B16-Bl6 cells assessed as unchanged drug level at 18 MBq, iv after 1 hr; assay type: ADME, organism-based; conditions: read-out: Stability; procedure, shortened: as §2
[20] = system: Liver; experiment: Stability of the compound in liver of C57BL/6J mouse harboring mouse B16-Bl6 cells assessed as unchanged drug level at 18 MBq, iv after 2 hrs; assay type: ADME, organism-based; conditions: in vivo; procedure, shortened: as §2
[21] = Stability of the compound in eyes of C57BL/6J mouse harboring mouse B16-Bl6 cells assessed as unchanged drug level at 18 MBq, iv after 2 hrs; assay type: ADME, organism-based, Eye; conditions: read-out: Stability; procedure, shortened: as §2

| Structure (SMILES) | Drug uptake [1] | Drug uptake [2] | Drug uptake [3] | Ratio [4] | Ratio [5] | Drug uptake [6] | Drug uptake [7] | Drug uptake [8] | Drug uptake [9] | remaining at 6 h [10] | Drug uptake [11] | Drug uptake [12] | also measured |
| --- | --- | --- | --- | --- | --- | --- | --- | --- | --- | --- | --- | --- | --- |
| CCN(CCNC(=O)c1cnc2cc(I)ccc2n1)CCOCCOCCOCCOCCOCCOCCOCC[18F] | 2.02 % ID/g | 13.43 % ID/g | 1.11 % ID/g | 6.64 | 4.01 | 2.63 % ID/g | 7.35 % ID/g | 2.31 % ID/g | 9.81 % ID/g | > 99% | 1.04 % ID/g | 3.6 % ID/g | – |
| CCN(CCNC(=O)c1cnc2cc(I)ccc2n1)CCOCCOCCOCC[18F] | 2.56 % ID/g | 17.96 % ID/g | 0.81 % ID/g | 14.46 | 12.19 | 2.09 % ID/g | 2.48 % ID/g | 1.88 % ID/g | 14.05 % ID/g | > 99% | 0.92 % ID/g | 3.46 % ID/g | Stability [13]: Unstable; remaining at 1 h [14]: 0.1%; remaining at 1 h [15]: > 99%; remaining at 0.5 h [16]: > 99%; remaining at 2 h [17]: > 99%; Stability [18]: Unstable; remaining at 1 h [19]: 8%; Stability [20]: Unstable; remaining at 2 h [21]: > 99% |
